Consider 13 compounds from ChEMBL document CHEMBL1126069, “Synthesis of high affinity fluorine-substituted ligands for the androgen receptor. Potential agents for imaging prostatic cancer by positron emission tomography” (J Med Chem, 1992).

Experiment [1] is filed under the species Rattus norvegicus. The experiment can be described thus: Relative affinity for rat androgen receptor(AR) and mineralocorticoid receptor(MR). An outline of the steps: (§1)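 Each ratio is AR relative binding affinity divided by the RBA for PgR, MR or SBP. The AR source was ventral prostate cytosol from mature male Holtzman rats orchidectomized 24 h before. Cytosol was preincubated with triamcinolone acetonide to block PgR and corticosteroid receptors. [3H]R1881 served as tracer, incubated 18 h at 0 °C. Free ligand was removed with dextran-coated charcoal, 15 min at 0 °C. AR RBA is on a percent scale versus R1881.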

Experiment [2] is described as follows: Relative affinity for rat androgen receptor(AR) and human Sex steroid binding protein (SBP). The method, boiled down:
as §1

Experiment [3] concerns the target T1, Mineralocorticoid receptor (Rattus norvegicus) (UniProt P22199).
T1 sequence (whole entry): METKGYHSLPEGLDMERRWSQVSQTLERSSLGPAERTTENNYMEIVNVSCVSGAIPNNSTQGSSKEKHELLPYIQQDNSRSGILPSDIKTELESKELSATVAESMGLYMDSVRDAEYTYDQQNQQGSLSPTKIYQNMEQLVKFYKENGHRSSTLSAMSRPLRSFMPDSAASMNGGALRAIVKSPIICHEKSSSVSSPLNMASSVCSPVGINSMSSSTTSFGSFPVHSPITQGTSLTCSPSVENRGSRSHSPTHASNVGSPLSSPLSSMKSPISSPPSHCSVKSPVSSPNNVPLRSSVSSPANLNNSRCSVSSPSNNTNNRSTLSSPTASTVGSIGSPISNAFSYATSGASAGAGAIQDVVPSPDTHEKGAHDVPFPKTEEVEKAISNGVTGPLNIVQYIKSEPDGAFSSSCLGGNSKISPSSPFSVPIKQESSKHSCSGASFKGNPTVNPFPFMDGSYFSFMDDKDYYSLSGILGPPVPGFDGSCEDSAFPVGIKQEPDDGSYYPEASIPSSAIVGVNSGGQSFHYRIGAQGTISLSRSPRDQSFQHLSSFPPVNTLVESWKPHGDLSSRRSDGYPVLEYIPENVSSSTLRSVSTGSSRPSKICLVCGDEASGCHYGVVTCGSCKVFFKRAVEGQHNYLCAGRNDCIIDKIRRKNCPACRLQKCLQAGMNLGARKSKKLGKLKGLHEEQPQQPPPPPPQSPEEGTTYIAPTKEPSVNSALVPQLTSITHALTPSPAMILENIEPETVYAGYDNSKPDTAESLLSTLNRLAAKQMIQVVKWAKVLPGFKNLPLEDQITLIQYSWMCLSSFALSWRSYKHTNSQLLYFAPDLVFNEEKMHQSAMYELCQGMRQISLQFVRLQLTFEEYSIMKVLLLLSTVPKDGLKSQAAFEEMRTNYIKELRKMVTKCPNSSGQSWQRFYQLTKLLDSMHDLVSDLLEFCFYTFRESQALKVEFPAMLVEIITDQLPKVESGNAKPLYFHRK
As to the kind of experiment: Displacement of [3H]aldosterone from rat Mineralocorticoid receptor. The method, boiled down:
(§2)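 Competitive radiometric binding assay giving relative binding affinities. The reference standards were R5020 for rat PgR, aldosterone for rat MR and estradiol for human SBP.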
On the technique in general: Loss of bound radioactivity is the signal in a displacement assay; it reports binding, not function.

Experiment [4] has as its target T2, Progesterone receptor (Rattus norvegicus) (UniProt Q63449).
T2 sequence (whole entry): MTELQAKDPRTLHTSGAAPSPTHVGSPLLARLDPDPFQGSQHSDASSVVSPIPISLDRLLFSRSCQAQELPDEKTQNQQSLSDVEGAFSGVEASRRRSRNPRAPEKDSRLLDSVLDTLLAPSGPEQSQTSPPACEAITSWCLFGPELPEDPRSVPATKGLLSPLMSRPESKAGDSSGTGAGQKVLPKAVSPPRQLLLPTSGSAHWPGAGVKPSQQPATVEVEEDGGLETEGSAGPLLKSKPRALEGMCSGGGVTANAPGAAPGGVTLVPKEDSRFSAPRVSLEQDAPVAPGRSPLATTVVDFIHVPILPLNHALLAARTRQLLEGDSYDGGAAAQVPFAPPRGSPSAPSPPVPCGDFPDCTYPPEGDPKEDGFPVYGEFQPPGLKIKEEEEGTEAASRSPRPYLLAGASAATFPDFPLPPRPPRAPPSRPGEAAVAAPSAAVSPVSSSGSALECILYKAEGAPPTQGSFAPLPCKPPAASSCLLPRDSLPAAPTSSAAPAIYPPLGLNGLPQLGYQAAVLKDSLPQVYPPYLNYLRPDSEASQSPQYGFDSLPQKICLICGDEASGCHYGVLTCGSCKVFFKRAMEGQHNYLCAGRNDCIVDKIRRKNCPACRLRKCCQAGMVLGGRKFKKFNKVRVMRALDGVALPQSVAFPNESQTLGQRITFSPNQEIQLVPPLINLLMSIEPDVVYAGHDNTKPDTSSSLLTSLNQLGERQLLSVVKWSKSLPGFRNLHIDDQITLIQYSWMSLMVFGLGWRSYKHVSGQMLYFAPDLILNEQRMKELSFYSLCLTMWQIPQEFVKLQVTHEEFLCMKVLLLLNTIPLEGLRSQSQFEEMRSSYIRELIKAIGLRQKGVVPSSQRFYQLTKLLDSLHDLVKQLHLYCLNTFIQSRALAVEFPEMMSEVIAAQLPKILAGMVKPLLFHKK
The experiment can be described thus: Displacement of [3H]R5020 from rat progesterone receptor(PgR). The method, boiled down: as §2

The target in experiment [5] is T3, Sex hormone-binding globulin (Homo sapiens) (UniProt P04278).
T3 sequence (whole entry): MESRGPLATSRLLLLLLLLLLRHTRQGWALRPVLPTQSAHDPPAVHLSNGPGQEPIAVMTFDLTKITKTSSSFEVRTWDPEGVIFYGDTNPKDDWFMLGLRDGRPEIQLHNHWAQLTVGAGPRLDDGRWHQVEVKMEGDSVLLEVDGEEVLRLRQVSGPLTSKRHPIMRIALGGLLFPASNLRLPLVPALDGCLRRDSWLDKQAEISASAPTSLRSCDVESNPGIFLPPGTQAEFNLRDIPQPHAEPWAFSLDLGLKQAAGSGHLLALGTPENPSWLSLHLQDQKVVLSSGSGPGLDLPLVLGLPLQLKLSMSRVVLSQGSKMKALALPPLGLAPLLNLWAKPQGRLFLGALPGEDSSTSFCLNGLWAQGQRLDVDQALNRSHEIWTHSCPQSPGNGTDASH
The experiment can be described thus: Displacement of [3H]estradiol from human Sex steroid binding protein (SBP). The method, boiled down:
as §2

For experiment [6], the species on record is Rattus norvegicus. As to the kind of experiment: Relative affinity for rat androgen receptor(AR) and progesterone receptor(PgR). The method, boiled down:
as §1

Turning to `C[C@]1(O)CC[C@H]2[C@@H]3CCC4=CC(=O)CCC4=C3C=C[C@@]21C`, the RBA ratio in the experiment listed under Rattus norvegicus [1] worked out at 3.9; in experiment [2], 25; in the experiment listed under Rattus norvegicus [6], 2.3. Besides, the figures for the relative binding affinity (RBA) in experiment [3], in experiment [4] and in experiment [5] were 25.4, 43.7 and 4, respectively.
Regarding `C[C@]12CC[C@H]3[C@@H](CCC4CC(=O)CC[C@@]43C)[C@@H]1C[C@@H](F)[C@@H]2O` (some centres not stated), the RBA ratio in the experiment listed under Rattus norvegicus [1] turned out to be 75.5; in experiment [2], 0.02; in the experiment filed under Rattus norvegicus [6] it was 56.1. Also, the results for the relative binding affinity (RBA) in experiment [3], in experiment [4] and in experiment [5] were 0.05, 0.07 and 228, respectively.
For the compound `C[C@@H]1CC2=CC(=O)CC[C@@H]2C2CC[C@@]3(C)C(CC[C@@]3(O)CF)C21` (some centres not stated), the RBA ratio in the experiment listed under Rattus norvegicus [1] was 61.9; in experiment [2], 17.7; in the experiment filed under Rattus norvegicus [6], 5.2. Moreover, the relative binding affinity (RBA) stood at 0.86 in experiment [3], 10.3 in experiment [4] and 3 in experiment [5].
Take `C[C@@H]1CC2=CC(=O)CC[C@@H]2C2CC[C@@]3(C)C(CC[C@]3(C)O)C21` (some centres not stated): the RBA ratio in the experiment filed under Rattus norvegicus [1] was found to be 20.7; in experiment [2] it was 6.2; in the experiment listed under Rattus norvegicus [6], 5.8. Also, the values for the relative binding affinity (RBA) in experiment [3], in experiment [4] and in experiment [5] were 5.7, 20.4 and 19, respectively.
In the case of `C[C@]12C=CC3=C4CCC(=O)C=C4CCC3C1CC[C@@]2(O)CF` (some centres not stated), the RBA ratio in the experiment listed under Rattus norvegicus [1] amounted to 4.2; in experiment [2], 8.5; in the experiment listed under Rattus norvegicus [6] it was 1.8. For the same compound, the relative binding affinity (RBA) stood at 4.5 in experiment [3], 10.5 in experiment [4] and 2.2 in experiment [5].
Turning to `C[C@@H]1CC2=CC(=O)CC[C@@H]2C2CC[C@@]3(C)C(C[C@@H](F)[C@@H]3O)C21` (some centres not stated), the RBA ratio in the experiment listed under Rattus norvegicus [1] is 104; in experiment [2] it was 5.5; in the experiment filed under Rattus norvegicus [6], 3.8. Further, the relative binding affinity (RBA) stood at 0.21 in experiment [3], 5.7 in experiment [4] and 4.01 in experiment [5].
As for `C[C@]12CC[C@H]3[C@@H](CCC4=CC(=O)CC[C@@]43C)[C@@H]1CC[C@@H]2O`, the relative binding affinity (RBA) worked out at 4.19 in experiment [3], 0.09 in experiment [4] and 417 in experiment [5].
As for `C[C@@H]1CC2=CC(=O)CC[C@@H]2C2CC[C@@]3(C)C(C[C@H](F)[C@@H]3O)C21` (some centres not stated), the RBA ratio stood at 730 in the experiment listed under Rattus norvegicus [1], 9.7 in experiment [2] and 23.4 in the experiment filed under Rattus norvegicus [6]. The values for the relative binding affinity (RBA) in experiment [3], in experiment [4] and in experiment [5] were 0.05, 1.6 and 3.75, respectively.
Take `C[C@]12CC[C@H]3[C@@H](CCC4=CC(=O)CC[C@@H]43)[C@@H]1CC[C@@H]2O`: the relative binding affinity (RBA) was determined as 2 in experiment [3], 3.1 in experiment [4] and 29.9 in experiment [5].
On to `C[C@@H]1CC2=CC(=O)CC[C@@H]2C2CC[C@@]3(C)C(C[C@@H](F)[C@]3(C)O)C21` (some centres not stated), for which the RBA ratio in the experiment filed under Rattus norvegicus [1] was determined as 101; in experiment [2], 12; in the experiment listed under Rattus norvegicus [6], 2.6. Besides, the relative binding affinity (RBA) worked out at 0.37 in experiment [3], 14.4 in experiment [4] and 3.1 in experiment [5].
Turning to `C[C@@H]1CC2=CC(=O)CC[C@@H]2C2CC[C@@]3(C)C(C[C@H](F)[C@]3(C)O)C21` (some centres not stated), the RBA ratio in the experiment listed under Rattus norvegicus [1] stood at 385; in experiment [2], 23.7; in the experiment filed under Rattus norvegicus [6] it was 10.3. The relative binding affinity (RBA) in experiment [3] was found to be 0.08; in experiment [4], 3; in experiment [5], 1.3.
As for `C[C@]12CC[C@H]3[C@@H](CCC4CC(=O)CC[C@@]43C)[C@@H]1C[C@H](F)[C@@H]2O` (some centres not stated), the figures for the RBA ratio (in the experiment listed under Rattus norvegicus [1]; in experiment [2]; in the experiment filed under Rattus norvegicus [6]) were 689, 0.16 and 356, respectively. The relative binding affinity (RBA) in experiment [3] is 0.06; in experiment [4], 0.12; in experiment [5] it was 385.
On to `C[C@@H]1CC2=CC(=O)CC[C@@H]2C2CC[C@@]3(C)C(CC[C@@H]3O)C21` (some centres not stated), for which the RBA ratio stood at 210 in the experiment listed under Rattus norvegicus [1], 5.4 in experiment [2] and 42.1 in the experiment listed under Rattus norvegicus [6]. Moreover, the relative binding affinity (RBA) came out at 0.74 in experiment [3], 3.7 in experiment [4] and 28.7 in experiment [5].
